Measurements reported in ChEMBL document CHEMBL1138062 (J Med Chem, 2006).
The source made the active and inactive calls. The rule behind the calls is not given here.

Tests used:
[1] = biological target: T1, GABA transporter 4 (Mus musculus) (UniProt P31650); test: Inhibition of [3H]GABA uptake at mouse GABA transporter4 expressed in HEK293 cells at 1 mM; assay type: cell-based
T1 sequence (whole entry): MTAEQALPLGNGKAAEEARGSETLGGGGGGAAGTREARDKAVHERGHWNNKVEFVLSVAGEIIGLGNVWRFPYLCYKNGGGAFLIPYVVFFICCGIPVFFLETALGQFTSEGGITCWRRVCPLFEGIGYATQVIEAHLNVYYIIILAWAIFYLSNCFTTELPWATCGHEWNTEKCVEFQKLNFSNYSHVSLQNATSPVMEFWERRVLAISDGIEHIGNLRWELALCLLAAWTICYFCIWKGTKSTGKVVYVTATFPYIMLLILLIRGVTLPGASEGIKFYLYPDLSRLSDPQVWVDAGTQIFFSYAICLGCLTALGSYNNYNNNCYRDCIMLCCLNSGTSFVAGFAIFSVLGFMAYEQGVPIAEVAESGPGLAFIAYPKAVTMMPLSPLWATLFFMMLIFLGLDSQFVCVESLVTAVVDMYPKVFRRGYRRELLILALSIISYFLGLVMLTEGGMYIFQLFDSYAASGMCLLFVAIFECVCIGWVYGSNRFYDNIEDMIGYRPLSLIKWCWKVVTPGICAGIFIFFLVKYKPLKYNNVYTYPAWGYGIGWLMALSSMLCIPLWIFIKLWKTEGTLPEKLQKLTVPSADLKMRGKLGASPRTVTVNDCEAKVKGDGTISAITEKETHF

Mus musculus = species on record: Mus musculus; test: Inhibition of isoguvacine-induced current in mouse cerebral cortical neurons expressing GABAA receptor by whole cell patch clamp method; assay type: functional
How it was run: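 Test agent applied at a range of concentrations against isoguvacine-evoked currents. Currents normalized to the current induced by 20 µM isoguvacine. Mean ± SE from nine neurons. IC50 estimated by linear regression.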

[2] = biological target: Sodium- and chloride-dependent GABA transporter 1 (Mus musculus) (UniProt P31648); test: Inhibition of [3H]GABA uptake at mouse GABA transporter1 expressed in HEK293 cells at 1 mM; assay type: cell-based
[3] = Agonist activity at GABAA receptor in mouse cerebral cortical neurons assessed as induction of peak current at 3 mM relative to GABA by whole cell patch clamp method; assay type: functional
How it was run: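 Peak currents evoked by 3 mM test agent compared with a close to maximal GABA response (600 µM). Specificity was checked by pretreating cells with gabazine (100 µM) for 15 s, then co-applying gabazine (100 µM) with agonist (3 mM). Values are mean ± SE, N = 3–7.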

GABA-B receptor (rat) = test: Inhibition of [3H]GABA binding in GABAB receptor in rat brain synaptic membranes
[4] = biological target: T2, GABA transporter 2 (Mus musculus) (UniProt P31651); test: Inhibition of [3H]GABA uptake at mouse GABA transporter2 expressed in HEK293 cells at 1 mM; assay type: cell-based
T2 sequence (whole entry): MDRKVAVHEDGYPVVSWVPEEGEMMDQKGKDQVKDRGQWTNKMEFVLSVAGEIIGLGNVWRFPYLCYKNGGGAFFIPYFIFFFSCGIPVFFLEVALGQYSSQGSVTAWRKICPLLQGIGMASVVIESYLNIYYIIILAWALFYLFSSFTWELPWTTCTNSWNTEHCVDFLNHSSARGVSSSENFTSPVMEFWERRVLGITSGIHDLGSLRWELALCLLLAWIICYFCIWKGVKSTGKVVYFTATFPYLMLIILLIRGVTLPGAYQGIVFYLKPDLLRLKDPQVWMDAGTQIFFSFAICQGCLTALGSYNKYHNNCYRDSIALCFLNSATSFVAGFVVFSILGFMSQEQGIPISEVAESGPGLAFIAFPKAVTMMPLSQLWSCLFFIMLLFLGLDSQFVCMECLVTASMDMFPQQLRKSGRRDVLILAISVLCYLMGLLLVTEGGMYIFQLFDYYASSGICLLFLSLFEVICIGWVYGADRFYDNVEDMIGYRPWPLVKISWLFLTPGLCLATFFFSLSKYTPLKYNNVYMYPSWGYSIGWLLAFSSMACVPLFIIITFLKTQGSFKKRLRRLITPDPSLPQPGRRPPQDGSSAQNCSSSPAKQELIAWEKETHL

[5] = biological target: T3, GABA transporter 3 (Mus musculus) (UniProt P31649); test: Inhibition of [3H]GABA uptake at mouse GABA transporter3 expressed in HEK293 cells at 1 mM; assay type: cell-based
T3 sequence (whole entry): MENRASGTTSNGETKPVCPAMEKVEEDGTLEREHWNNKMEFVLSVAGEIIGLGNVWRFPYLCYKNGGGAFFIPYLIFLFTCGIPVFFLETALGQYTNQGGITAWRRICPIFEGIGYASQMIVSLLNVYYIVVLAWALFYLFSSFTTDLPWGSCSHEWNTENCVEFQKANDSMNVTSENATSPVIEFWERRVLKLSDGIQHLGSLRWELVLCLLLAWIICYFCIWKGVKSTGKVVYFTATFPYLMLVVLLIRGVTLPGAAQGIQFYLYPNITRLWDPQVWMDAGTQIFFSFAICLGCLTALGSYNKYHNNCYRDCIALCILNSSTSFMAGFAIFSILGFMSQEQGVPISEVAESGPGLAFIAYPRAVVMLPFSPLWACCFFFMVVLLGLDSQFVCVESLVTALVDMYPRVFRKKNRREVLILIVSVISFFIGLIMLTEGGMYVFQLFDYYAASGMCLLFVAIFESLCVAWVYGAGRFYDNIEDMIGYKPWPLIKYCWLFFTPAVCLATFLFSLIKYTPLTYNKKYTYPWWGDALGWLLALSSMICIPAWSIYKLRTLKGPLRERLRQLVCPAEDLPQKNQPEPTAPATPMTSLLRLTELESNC

[6] = biological target: GABA-A receptor; anion channel; test: Displacement of [3H]muscimol from GABAA receptor in rat brain synaptic membranes; assay type: cell membranes, Membrane
How it was run: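 Rat brain membrane preparations used for receptor binding. IC50 and Ki treated as log-normally distributed; mean and SEM calculated on the log scale, with the range given as the antilog of log mean ± SEM.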

| inhibition [1] | inhibition [2] | IC50 (GABA-B receptor (rat)) [µM] | inhibition [4] | inhibition [5] | IC50 [6] [µM] | SMILES | inhibition (Mus musculus) | Activity [3] [%] | Ki [6] [µM] |
| --- | --- | --- | --- | --- | --- | --- | --- | --- | --- |
| inactive | inactive | 25 | inactive | inactive | – | NCCCc1nonc1O | Dose-dependent effect | 14 | 27 |
| inactive | inactive | > 100 | inactive | inactive | > 100 | NCCCCc1nonc1O | Dose-dependent effect | 0.8 | – |

| SMILES | inhibition [1] | inhibition [2] | IC50 (GABA-B receptor (rat)) [µM] | inhibition [4] | inhibition [5] | IC50 [6] [µM] | inhibition (Mus musculus) | Activity [3] [%] | Ki [6] [µM] |
| --- | --- | --- | --- | --- | --- | --- | --- | --- | --- |
| NCCc1nonc1O | inactive | inactive | 2 | inactive | inactive | – | Dose-dependent effect | 40 | 13 |
